Data set [1] concerns Trypanosoma brucei brucei. Put plainly: Anti-parasitic activity against bloodstream form of Trypanosoma brucei brucei Lister 427 after 72 hrs by resazurin-based assay. The class given is functional. As to conditions: Lister 427, 72 h. The procedure, abridged:
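Bloodstream-form T. brucei, modified resazurin-based viability assay. EC50 is the arithmetic mean of at least two independent determinations, each run in triplicate.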
For orientation: The colour change of resazurin is a common sign of viable cells or microbes.

Data set [2] is described as follows: Cytotoxicity against human THP1 cells by MTT assay. The class given is cell-based. Conditions: THP-1 cells. The gist of the method: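 THP-1 cells differentiated to macrophages with PMA, viability read by colorimetric MTT. CC50 and NOAEL are the arithmetic mean of at least two independent determinations, each run in triplicate.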
(Tetrazolium assays rely on reduction of a dye to a coloured formazan, in cell work by metabolically active cells.)

A short description of data set [3]: Cytotoxicity against human A549 cells assessed as cell growth by Cell titer-Glo assay. Type of data set: cell-based. The gist of the method:
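A549 and WI-38 cells grown in DMEM with 10% v/v FCS, streptomycin 100 µg/ml and penicillin G 100 U/ml. Cell number read as cellular ATP by CellTiter-Glo luminescence. Growth 60–100% scored non-cytotoxic, 0–60% cytostatic, below 0 cytotoxic.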
In general terms: Cellular ATP, detected with luciferase, serves as a proxy for viable cell number.

Data set [4] is described as follows: Mitochondrial toxicity in human 786-O cells by mitotracker red chloromethyl-Xrosamine staining based-uptake method. The class given is cell-based, 786-0. The gist of the method:
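786-O renal carcinoma cells kept in RPMI-1640 with 2 mM glutamine, 10% v/v FCS, streptomycin 100 µg/ml and penicillin G 100 U/ml. Mitochondrial toxicity monitored by MitoTracker Red CMXRos uptake with high-content imaging.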

Another data set deals with T1, CYP1A2 (Homo sapiens, UniProt P05177).
T1 sequence (P05177 whole entry): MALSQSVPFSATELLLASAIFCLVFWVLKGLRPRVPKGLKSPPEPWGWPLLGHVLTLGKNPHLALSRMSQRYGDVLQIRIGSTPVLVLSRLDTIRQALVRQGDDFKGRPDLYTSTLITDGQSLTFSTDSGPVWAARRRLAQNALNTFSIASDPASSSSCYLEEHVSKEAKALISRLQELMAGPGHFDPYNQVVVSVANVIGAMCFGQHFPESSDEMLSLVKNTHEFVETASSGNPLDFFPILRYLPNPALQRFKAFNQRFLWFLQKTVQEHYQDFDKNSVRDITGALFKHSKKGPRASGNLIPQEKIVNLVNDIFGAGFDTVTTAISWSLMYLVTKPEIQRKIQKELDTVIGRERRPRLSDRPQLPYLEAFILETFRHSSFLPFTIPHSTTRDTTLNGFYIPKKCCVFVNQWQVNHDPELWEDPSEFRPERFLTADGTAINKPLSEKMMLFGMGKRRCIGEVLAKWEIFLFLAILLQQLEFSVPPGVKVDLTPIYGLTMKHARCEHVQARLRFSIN
Put plainly: Inhibition of human CYP1A2 expressed in baculovirus-infected insect cells at 10 uM using Luciferin-1A2 as substrate in presence of NADPH by P450-Glo luminescence assay relative to control. Type of data set: ADME. As to conditions: probe Luciferin-1A2. The procedure, abridged: (§1)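 CYP enzymes as microsomal preparations from baculovirus-infected insect cells, run on the P450-Glo luminogenic substrate platform. A fall in light output indicates inhibition.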

The target of a further data set is CYP2C19 (Homo sapiens, UniProt P33261). Put plainly: Inhibition of human CYP2C19 expressed in baculovirus-infected insect cells at 10 uM using Luciferin-H EGE as substrate in presence of NADPH by P450-Glo luminescence assay relative to control. The class given is ADME. Conditions: probe Luciferin-H EGE. The gist of the method: as §1
Chain of CYP2C19 (P33261 whole entry): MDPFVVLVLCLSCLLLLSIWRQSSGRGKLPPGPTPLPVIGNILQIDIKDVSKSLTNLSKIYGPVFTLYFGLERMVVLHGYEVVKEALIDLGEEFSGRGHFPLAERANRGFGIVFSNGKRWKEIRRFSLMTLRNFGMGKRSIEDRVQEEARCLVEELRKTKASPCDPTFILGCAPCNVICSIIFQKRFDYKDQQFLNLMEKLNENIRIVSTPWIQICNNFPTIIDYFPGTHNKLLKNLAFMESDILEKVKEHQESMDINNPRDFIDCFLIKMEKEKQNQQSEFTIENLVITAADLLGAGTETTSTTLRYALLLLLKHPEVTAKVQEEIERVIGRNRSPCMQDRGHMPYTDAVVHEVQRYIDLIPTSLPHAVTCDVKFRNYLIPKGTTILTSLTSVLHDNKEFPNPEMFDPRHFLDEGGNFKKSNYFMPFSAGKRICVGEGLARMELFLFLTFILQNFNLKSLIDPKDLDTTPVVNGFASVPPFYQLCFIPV
The next data set addresses Cytochrome P450 2C19 (Homo sapiens, UniProt P33261). Description: Inhibition of human CYP2C19 expressed in baculovirus-infected insect cells using Luciferin-H EGE as substrate in presence of NADPH by P450-Glo luminescence assay. Type of data set: ADME. The procedure, abridged:
as §1

The target in the next data set is CYP2D6 (Homo sapiens, UniProt P10635). Put plainly: Inhibition of human CYP2D6 expressed in baculovirus-infected insect cells at 10 uM using Luciferin-ME EGE as substrate in presence of NADPH by P450-Glo luminescence assay relative to control. The class given is ADME. Conditions: probe Luciferin-ME EGE. The procedure, abridged: as §1
Chain of CYP2D6 (P10635 whole entry): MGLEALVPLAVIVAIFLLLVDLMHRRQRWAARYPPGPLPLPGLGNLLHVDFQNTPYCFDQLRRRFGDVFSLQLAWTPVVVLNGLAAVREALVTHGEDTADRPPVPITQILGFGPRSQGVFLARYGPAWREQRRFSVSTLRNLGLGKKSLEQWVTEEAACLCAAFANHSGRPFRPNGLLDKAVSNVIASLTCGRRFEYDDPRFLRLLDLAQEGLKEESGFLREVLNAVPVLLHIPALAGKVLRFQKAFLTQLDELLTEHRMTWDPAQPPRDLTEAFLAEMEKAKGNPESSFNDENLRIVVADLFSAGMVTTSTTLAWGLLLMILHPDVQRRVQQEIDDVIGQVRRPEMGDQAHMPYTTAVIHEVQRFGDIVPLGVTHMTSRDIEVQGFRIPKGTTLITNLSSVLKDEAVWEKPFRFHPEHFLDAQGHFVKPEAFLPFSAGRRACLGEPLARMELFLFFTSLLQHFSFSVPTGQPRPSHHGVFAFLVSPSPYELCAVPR
A further data set deals with Cytochrome P450 2D6 (Homo sapiens, UniProt P10635). Description: Inhibition of human CYP2D6 expressed in baculovirus-infected insect cells using Luciferin-ME EGE as substrate in presence of NADPH by P450-Glo luminescence assay. The class given is ADME. The procedure, abridged: as §1
Chain of Cytochrome P450 2D6 (P10635 whole entry): as above
Data set [5] is described as follows: Solubility of the compound in water measured after 18 hrs by UV-vis spectroscopic method. The class given is physicochemical. The procedure, abridged: (§2)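 Saturated suspensions prepared at 100 µM in water, 100 µM in PBS, 200 µM in PBS + 10% DMSO and 10 mM in PBS + 50% DMSO. Held 18 h at 25°C, passed through a 0.2 µm filter, then quantified by UV-Vis absorbance at 312 nm using the calculated extinction coefficient.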

Data set [6] can be described thus: Solubility of the compound in phosphate buffered saline measured after 18 hrs by UV-vis spectroscopic method. The class given is physicochemical. The procedure, abridged:
as §2

Data set [7] can be described thus: Drug uptake in BALB/c mouse plasma at 1 mg/kg, iv measured after 45 mins by LC-MS method. Type of data set: ADME, organism-based. The procedure, abridged: (§3)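 BALB/c mice dosed either free (8% DMSO; 1 mg/kg IV or 20 mg/kg oral), or 20 mg/kg oral in 50% w/v hydroxypropyl-β-cyclodextrin, or 20 mg/kg oral in 25% cyclodextrins plus 50% PEG 400. Serial submandibular blood samples stored at -20°C. Plasma measured by isocratic LC-MS (acetonitrile:water 80:20, 0.2 ml/min), quantifier transition m/z 315.0>161.0.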

Data set [8] can be described thus: Drug uptake in BALB/c mouse plasma at 1 mg/kg, iv measured after 60 mins by LC-MS method. The class given is ADME, organism-based. The procedure, abridged: as §3
Data set [9] in a line: Drug uptake in BALB/c mouse plasma at 1 mg/kg, iv measured after 180 mins by LC-MS method. The class given is ADME, organism-based. The procedure, abridged: as §3
Data set [10] can be described thus: Drug uptake in BALB/c mouse plasma at 20 mg/kg, po as cyclodextrin/PEG400 formulation measured after 1 hr by LC-MS method. The class given is ADME, organism-based. The gist of the method: as §3
The nature of data set [11]: Drug uptake in BALB/c mouse plasma at 20 mg/kg, po as cyclodextrin/PEG400 formulation measured after 3 hrs by LC-MS method. The class given is ADME, organism-based. The procedure, abridged: as §3
Data set [12] in a line: Drug uptake in BALB/c mouse plasma at 20 mg/kg, po measured after 0.25 hrs by LC-MS method. Type of data set: ADME, organism-based. The procedure, abridged:
as §3

Data set [13] can be described thus: Drug uptake in BALB/c mouse plasma at 20 mg/kg, po measured after 0.5 hrs by LC-MS method. The class given is ADME, organism-based. The procedure, abridged: as §3
Data set [14] can be described thus: Drug uptake in BALB/c mouse plasma at 20 mg/kg, po measured after 0.75 hrs by LC-MS method. Type of data set: ADME, organism-based. The gist of the method: as §3
Data set [15] in a line: Drug uptake in BALB/c mouse plasma at 20 mg/kg, po as 50% cyclodextrin formulation measured after 0.25 hrs by LC-MS method. The class given is ADME, organism-based. The gist of the method:
as §3

Data set [16] can be described thus: Drug uptake in BALB/c mouse plasma at 20 mg/kg, po as 50% cyclodextrin formulation measured after 0.5 hrs by LC-MS method. The class given is ADME, organism-based. The gist of the method: as §3
Data set [17] can be described thus: Drug uptake in BALB/c mouse plasma at 20 mg/kg, po as 50%% cyclodextrin formulation measured after 0.75 hrs by LC-MS method. The class given is ADME, organism-based. The gist of the method: as §3
Data set [18] is described as follows: Drug uptake in BALB/c mouse plasma at 20 mg/kg, po as 50% cyclodextrin formulation measured after 1 hr by LC-MS method. The class given is ADME, organism-based. The procedure, abridged:
as §3

The nature of data set [19]: Drug uptake in BALB/c mouse plasma at 20 mg/kg, po as 50% cyclodextrin formulation measured after 24 hrs by LC-MS method. The class given is ADME, organism-based. The gist of the method:
as §3

Values after ≈ are worked out from the molar mass of the structure shown.

One may read the EC50 as the concentration needed to bring the measured effect to its halfway point. The low end stands for higher potency in that assay, the high end for lower potency in that assay. A word on the CC50: it is the concentration at which the toxic effect on the cells reaches its halfway point. A higher CC50 goes with lower toxicity to the cells. A word on the GI50: it is the concentration that inhibits growth by half. Usually IC50 stands for the concentration that inhibits the measured activity by half. Broadly, the inhibition is the relative decrease from the control value, in per cent. As usually defined, the solubility is the dissolved amount per volume that the medium holds.

Chain of Cytochrome P450 2C19 (P33261 whole entry): as the sequence (P33261 whole entry) above

With `COc1cccc(/C=C/C(=O)c2cc(OC)c(OC)cc2O)c1`, the response in [1] was half-maximal at 4.2 µM (EC50). Further, the CC50 in data set [2] worked out at 51 µM. The GI50 in data set [3] stood at 12.4 µM. The IC50 in [4] is 14.5 µM; at Cytochrome P450 2C19 it was 7.7 µM; at Cytochrome P450 2D6 it was 6.8 µM. For the same molecule, the inhibition at 10 µM at CYP1A2 came out at 98%; at CYP2C19, 49.2%; at CYP2D6 it was 58.8%. Further, the solubility at 18 h came out at 0.91 µM (≈ 0.286 µg/mL) in data set [5] and 2.37 µM (≈ 0.745 µg/mL) in data set [6]. Further, the concentration at 0.75 h is 23 nM in data set [7], 12 nM in data set [14] and 164 nM in [17]. For the same molecule, the concentration at 1 h in data set [8] worked out at 21 nM; in data set [10], 18 nM; in data set [18] it was 69 nM. Further, the results for the concentration at 3 h in data set [9] and in [11] were 5 nM and 6 nM, respectively. Further, the values for the concentration at 0.25 h in [12] and in [15] were 270 nM and 1100 nM, respectively. Further, the results for the concentration at 0.5 h in data set [13] and in [16] were 49 nM and 563 nM, respectively. The molecule also yielded a concentration at 24 h in [19] of 5 nM.
